The list is not random: actives were taken first. Their share in the collection is about 4.1%.
UPR XBP1 act: activators of adaptive arm of unfolded protein response (XBP1) | CHO-XBP1 luciferase reporter, IRE1-XBP1 UPR activation, luminescence; percent of tunicamycin response, DMSO as zero | activation, % at 20 µM | 0.33% of 330,000 active;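 active = versus positive control, 20 µM dose yields 30% or more activation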;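 note: 100% = tunicamycin at 10 µg/mL and 0% = DMSO only wells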
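Material – CHO cell line with stable XBP1 luciferase reporter · Buffer or medium – F12 plus 10% FBS · Compound – single point, 20 µM final compound, 1% DMSO · Schedule – 16-18 h cell attachment at 37 °C, then 6 h compound exposure · Signal – Steady-Glo luminescence read · Benchmarks – high control tunicamycin 10 µg/mL final, low control DMSO vehicle only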
Apaf-1 inh: human Apaf-1 inhibition | O14727 | reconstituted apoptosome caspase-3 activity, DEVD-Rh110 fluorescence | inhibition, % at 20 µM | 0.71% of 330,000 active | AID 489030; active = inhibition of at least 40% at 20 µM;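 note: plate controls were DMSO wells for no effect and DEVD-CHO caspase inhibitor wells for full effect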
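Material: reconstituted apoptosome with Apaf-1, cytochrome c, caspase-9, procaspase-3, dATP. Technique: Rh110 fluorescence intensity. Buffer or medium: pH 7.5 Hepes buffer with CHAPS, BSA, DTT. Times: 30 min plus 50 min, RT.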
UBC13 inh: inhibitors of human UBC13 polyubiquitin chain formation | inhibition, % at 20 µM | AID 485273 | 0.47% of 330,000 active | TR-FRET | P61088; in the data active = inhibition above about 45%, passing the limit was not always enough
Target sequence (P61088 whole entry, looked up): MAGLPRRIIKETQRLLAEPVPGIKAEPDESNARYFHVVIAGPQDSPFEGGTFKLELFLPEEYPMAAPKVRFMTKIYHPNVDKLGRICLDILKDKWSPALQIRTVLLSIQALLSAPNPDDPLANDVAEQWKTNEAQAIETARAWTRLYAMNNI
CHOP UPR activ: apoptotic UPR (CHOP) activation | activation, % at 10 µM | 0.34% of 330,000 active | CHO-CHOP luciferase reporter, luminescence; percent of tunicamycin response over DMSO baseline;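 active = at 10 µM dose, activation of 40% or more, normalized to positive control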;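 note: 100% = tunicamycin at 10 µg/mL and 0% = DMSO alone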
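Evaluation: % reporter activation, DMSO baseline versus tunicamycin full activation; System: CHO-CHOP luciferase reporter cell line; Input: 500 cells/well; Incubation: 6 h compound treatment, 37 °C; Measured by: Steady-Glo luciferase luminescence; Dosing: one dose, 10 µM in 0.5% DMSO; Buffer or medium: F12 medium, 10% FBS; Benchmarks: positive tunicamycin 10 µg/mL, negative DMSO alone.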
Mdm2-MdmX inh: human Mdm2/MdmX binding inhibition; O15151+Q00987; SaOS-2 split-luciferase Mdm2/MdmX complementation, luminescence; inhibition, % at 8 µM; 3% of 330,000 active; AID 485346;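 active = inhibition of at least 50% at 8 µM in the primary screen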
Mdm2 MdmX conf: confirmation of human Mdm2/MdmX interaction inhibitors; inhibition, % at 8 µM; 55% of 10,000 active; AID 489028; Mdm2-MdmX binding, luminescent assay; shares compounds with Mdm2-MdmX inh; in the data active = inhibition above about 40%
FLuc counter: full-length luciferase inhibition in Mdm2/MdmX counter-screen | 77% of 6,200 active | AID 504607 | SaOS-2 full-length luciferase counterscreen, luminescence | inhibition, % at 8 µM | shares compounds with Mdm2-MdmX inh;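 active = mean inhibition at 8 µM reaching about 37%, which flags the compound as non-specific, limit read from the data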;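 note: p53-null SaOS-2 cells with luciferase driven by a doxycycline-inducible promoter; compound on cells about two nights before reading with doxycycline added after day one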
The depositor's hits bear a star; nt = no result shown.

SMILES	UPR XBP1 act	Apaf-1 inh	UBC13 inh	CHOP UPR activ	Mdm2-MdmX inh	Mdm2 MdmX conf	others
O=c1[nH]c2ccccc2c2oc(CCl)nc12	-8	-21	13	-5	78*	52*	FLuc counter=54*
CC(C)n1c(/C=C/[C@H](O)C[C@H](O)CC(=O)O)c(-c2ccc(F)cc2)c2ccccc21	-5	5	-15	0	50*	46*	FLuc counter=79*
COC(=O)COc1ccc(/C=C2/SC(=O)N(CC(=O)N3CCCC3)C2=O)cc1Br	1	6	3	-1	56*	11
COc1ccc(-c2nn(CC(=O)NCCc3ccccc3)c(=S)n2C)cc1	-2	5	1	2	8	nt
CCC(=O)N1CC2(CC(c3cccc(NC(=O)COc4ccc(Cl)cc4)c3)=NO2)C[C@@H]1C(N)=O (some centres not stated)	0	2	-4	1	0	nt
CC(=O)c1ccc(-c2ccccc2[C@H]2[C@H]3C=CC[C@@H](C)[C@@H]3C(=O)N2Cc2ccccc2)cc1	-5	26	-2	0	36	nt
COc1cc(-c2cc3nc4ccccc4n3c(N)c2C#N)cc(OC)c1OC	2	-1	16	5	77*	64*	FLuc counter=93*
CCc1ccc(C(C(=O)NC2CCCC2)N(C(=O)/C=C/C(=O)Nc2cc(C)on2)c2ccccc2C)cc1 (configuration not stated)	5	26	-9	7	77*	75*	FLuc counter=59*
CC(=O)Nc1cccc(-c2cnc(N)c(C(=O)c3cccnc3)n2)c1	-4	23	-18	1	90*	93*	FLuc counter=54*
O=C(Nc1cc(Cl)ccc1Cl)c1ccc(-c2ccccc2)cc1	5	-4	1	4	2	nt
CSc1nc2ccc(NC(=O)c3ccccn3)cc2s1	-12	14	3	-3	-101	nt
Cc1cc(=O)oc2c1ccc1oc(/C(=N/O)c3ccccc3)c(C)c12	2	29	3	-1	58*	28
CCc1ccc(N=C2N=C(N)c3ccccc32)cc1	-2	10	4	4	55*	-9
Nc1ccn([C@@H]2O[C@H](COS(=O)(=O)O)[C@@H](O)[C@H]2O)c(=O)n1	0	8	-4	0	-13	nt
CC1CCC(C(C)C)C(OC(=O)C[n+]2cc(-c3ccc(Cl)cc3)n3c2CCC3)C1 (configuration not stated)	2	8	25	0	24	nt
O=C(Nc1ccc(Cl)cc1)Nc1ccc(N2CCCC2)c(S(=O)(=O)Nc2ccccc2Cl)c1	11	9	-24	16	96*	90*	FLuc counter=24
COc1ccc(-c2nnc(NC(=O)c3ccc(S(=O)(=O)N4CCCc5ccccc54)cc3)o2)cc1	4	24	-36	12	62*	59*	FLuc counter=46*
O=C(c1cn(-c2ccccc2)nc1-c1ccc(F)cc1)N1CCOCC1	2	7	4	0	-6	nt
Cc1ccccc1NC(=O)OCc1cccnc1Oc1ccc(Cl)cc1	-1	21	2	0	32	nt
COCC(C)NC(=O)CCSc1nc(-c2ccc(OC)cc2)cc(C(F)(F)F)n1 (configuration not stated)	0	4	13	-2	25	nt
Cc1nc2cc(Cl)c(Cl)cc2n1-c1ccccn1	-2	-5	7	1	4	nt
CC(C)C(=O)NC(c1ccc([N+](=O)[O-])cc1)c1c(O)ccc2ccccc12 (configuration not stated)	-1	18	-2	-1	34	nt
NC(=O)[C@@H]1CC2(CC(c3cccc(NC(=O)CC(c4ccccc4)c4ccccc4)c3)=NO2)CN1C(=O)COc1ccc(Cl)cc1 (some centres not stated)	-5	20	-14	9	73*	42*	FLuc counter=80*
COc1ccc(C2NC(C(=O)O)Cc3c2[nH]c2ccccc32)cc1CN1CCN(c2ccc(F)cc2)CC1 (configuration not stated)	-1	1	7	1	-9	nt
O=C(N/N=C/c1c(Cl)cccc1Cl)c1cccc(F)c1	5	3	2	4	-8	nt
SMILES	UPR XBP1 act	Apaf-1 inh	UBC13 inh	CHOP UPR activ	Mdm2-MdmX inh	Mdm2 MdmX conf	others
CC(=O)c1c(C)[nH]c(C(=O)Nc2ccc(Cl)c(S(=O)(=O)N3CCOCC3)c2)c1C	-1	11	4	1	59*	34
N#Cc1c(NCCN)nc(-c2ccccc2)c2c1CCCC2	-2	20	19	-2	58*	20
O=C(NC(=S)Nc1ccc2c(c1)C(=O)c1ccccc1C2=O)c1ccc(F)cc1	41*	3	-74	15	69*	-69
Cc1nn(C)cc1S(=O)(=O)Nc1ccccc1Br	-5	17	-10	-2	-20	nt
O=C(CCC(=O)NNC(=O)c1ccccc1[N+](=O)[O-])NCc1ccccc1	-1	-2	-5	-2	23	nt
O=C(Nc1nnc(-c2ccccc2F)s1)Nc1ccccc1F	5	-13	0	4	1	nt
CCOC(=O)c1c(-c2ccc(OC)cc2)csc1NC(=O)COc1ccc2c(C)cc(=O)oc2c1	0	8	-6	5	61*	14
CCCCC(=O)NC(c1ccccc1OC)c1ccc2cccnc2c1O (configuration not stated)	4	1	-1	-1	87*	83*	FLuc counter=52*
Cc1cccc(NC(=O)[C@@H](NC(=O)[C@@H]2Cc3ccccc3CN2)C(C)C)c1	-8	4	-2	3	3	nt
COc1ccc(S(=O)Cc2ccc(C(=O)N3CCN(c4cccc(C)c4C)CC3)o2)cc1 (configuration not stated)	-7	9	-2	1	50*	55*	FLuc counter=36*
COC(=O)c1[nH]c2c(c1C)C(=O)CC(c1ccc(OC)cc1)C2 (configuration not stated)	-5	4	7	4	16	nt
CC(Cn1cncn1)C(=O)N1CCN(S(=O)(=O)c2ccccc2)CC1 (configuration not stated)	4	1	-1	2	12	nt
COCC(=O)N1CCN(c2cccc(Cl)c2)CC1	-1	3	-4	3	7	nt
Cc1ccc(N(C(=O)Cn2nnc(-c3ccc(C)o3)n2)C(C(=O)NC2CCCC2)c2ccncc2)cc1 (configuration not stated)	-2	3	-2	-1	55*	21
COc1ccc(CC2(C)OC(c3ccccc3)=NN2C(C)=O)cc1 (configuration not stated)	1	10	-4	1	-11	nt
COc1ccc(-c2oc3ncnc(NCCCN(C)C)c3c2-c2ccc(OC)cc2)cc1	11	21	10	4	97*	42*	FLuc counter=29
COC(=O)Cn1c(=NC(=O)c2sc3ccccc3c2Cl)sc2cc(S(N)(=O)=O)ccc21	-1	-38	-26	4	64*	38	FLuc counter=52*

Compound activity as filed in PubChem.
